Test system: U2OS
Test: Multiplex assay against U2OS
Format: toxicity, cell-based
Details: human
Outline: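 Live cells carried four stains from seeding: Hoechst33342, BioTracker Green Microtubule Cytoskeleton Dye, MitoTracker Red and Annexin V Alexa Fluor 680. They were imaged on a CQ1 microscope at 37°C and 5% CO2 after compound addition. Using CellPathfinder machine-learning gating, cells were split into Hoechst high-intensity objects or normal cells, normal cells into healthy, pyknosed or fragmented nuclei, and pyknosed cells into mitotic or apoptotic; tubulin, mitochondrial-mass and membrane-permeability phenotypes are per cents of healthy-nucleus cells.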

[1] = 12 h, 1 µM, compound concentration 1 uM, replicate 1
[2] = 12 h, 1 µM, compound concentration 1 uM, replicate 2
[3] = 12 h, 10 µM, compound concentration 10 uM, replicate 1
[4] = 12 h, 10 µM, compound concentration 10 uM, replicate 2
[5] = 24 h, 1 µM, compound concentration 1 uM, replicate 1
[6] = 24 h, 1 µM, compound concentration 1 uM, replicate 2
[7] = 24 h, 10 µM, compound concentration 10 uM, replicate 1
[8] = 24 h, 10 µM, compound concentration 10 uM, replicate 2
[9] = 48 h, 1 µM, compound concentration 1 uM, replicate 1
[10] = 48 h, 1 µM, compound concentration 1 uM, replicate 2
[11] = 48 h, 10 µM, compound concentration 10 uM, replicate 1
[12] = 48 h, 10 µM, compound concentration 10 uM, replicate 2

Structure (SMILES): C[C@H](NC(=O)CNC(=O)c1cccc(Cl)c1)c1ccccc1
- Population Apoptotic (%) [1]: 78%
- Population Fragmented Nuclei (%) [1]: 26%
- Population Healthy Nuclei (%) [1]: 61%
- Population Hoechst High Intensity Objects (%) [1]: 3%
- Population Membrane Permeable-Phenotype (%) [1]: 6%
- Population Mitochondria Different-Phenotype (%) [1]: 4%
- Population Mitotic Cells (%) [1]: 21%
- Population Normal (%) [1]: 96%
- Population Pyknosed Nuclei (%) [1]: 12%
- Population Tubulin-Different-Phenotype (%) [1]: 2%
- Total Cell Count [1]: 242
- Population Apoptotic (%) [2]: 71%
- Population Fragmented Nuclei (%) [2]: 20%
- Population Healthy Nuclei (%) [2]: 68%
- Population Membrane Permeable-Phenotype (%) [2]: 8%
- Population Mitochondria Different-Phenotype (%) [2]: 2%
- Population Mitotic Cells (%) [2]: 28%
- Population Pyknosed Nuclei (%) [2]: 11%
- Total Cell Count [2]: 124
- Population Apoptotic (%) [3]: 68%
- Population Fragmented Nuclei (%) [3]: 24%
- Population Healthy Nuclei (%) [3]: 63%
- Population Hoechst High Intensity Objects (%) [3]: 2%
- Population Membrane Permeable-Phenotype (%) [3]: 9%
- Population Mitochondria Different-Phenotype (%) [3]: 3%
- Population Mitotic Cells (%) [3]: 31%
- Population Normal (%) [3]: 97%
- Population Pyknosed Nuclei (%) [3]: 11%
- Population Tubulin-Different-Phenotype (%) [3]: 4%
- Total Cell Count [3]: 198
- Population Apoptotic (%) [4]: 66%
- Population Fragmented Nuclei (%) [4]: 13%
- Population Healthy Nuclei (%) [4]: 82%
- Population Hoechst High Intensity Objects (%) [4]: 0%
- Population Membrane Permeable-Phenotype (%) [4]: 2%
- Population Mitotic Cells (%) [4]: 33%
- Population Normal (%) [4]: 100%
- Population Pyknosed Nuclei (%) [4]: 4%
- Population Tubulin-Different-Phenotype (%) [4]: 2%
- Total Cell Count [4]: 150
- Population Apoptotic (%) [5]: 79%
- Population Fragmented Nuclei (%) [5]: 19%
- Population Healthy Nuclei (%) [5]: 71%
- Population Hoechst High Intensity Objects (%) [5]: 2%
- Population Membrane Permeable-Phenotype (%) [5]: 7%
- Population Mitochondria Different-Phenotype (%) [5]: 2%
- Population Mitotic Cells (%) [5]: 20%
- Population Normal (%) [5]: 97%
- Population Pyknosed Nuclei (%) [5]: 8%
- Population Tubulin-Different-Phenotype (%) [5]: 2%
- Total Cell Count [5]: 275
- Population Apoptotic (%) [6]: 88%
- Population Healthy Nuclei (%) [6]: 69%
- Population Membrane Permeable-Phenotype (%) [6]: 4%
- Population Mitochondria Different-Phenotype (%) [6]: 4%
- Population Mitotic Cells (%) [6]: 11%
- Population Pyknosed Nuclei (%) [6]: 10%
- Population Tubulin-Different-Phenotype (%) [6]: 0%
- Total Cell Count [6]: 168
- Population Apoptotic (%) [7]: 90%
- Population Fragmented Nuclei (%) [7]: 24%
- Population Healthy Nuclei (%) [7]: 61%
- Population Hoechst High Intensity Objects (%) [7]: 1%
- Population Membrane Permeable-Phenotype (%) [7]: 6%
- Population Mitochondria Different-Phenotype (%) [7]: 4%
- Population Mitotic Cells (%) [7]: 9%
- Population Normal (%) [7]: 98%
- Population Pyknosed Nuclei (%) [7]: 13%
- Population Tubulin-Different-Phenotype (%) [7]: 2%
- Total Cell Count [7]: 239
- Population Apoptotic (%) [8]: 71%
- Population Fragmented Nuclei (%) [8]: 12%
- Population Healthy Nuclei (%) [8]: 83%
- Population Membrane Permeable-Phenotype (%) [8]: 4%
- Population Mitochondria Different-Phenotype (%) [8]: 2%
- Population Mitotic Cells (%) [8]: 28%
- Population Pyknosed Nuclei (%) [8]: 3%
- Population Tubulin-Different-Phenotype (%) [8]: 3%
- Total Cell Count [8]: 189
- Population Apoptotic (%) [9]: 74%
- Population Fragmented Nuclei (%) [9]: 18%
- Population Healthy Nuclei (%) [9]: 71%
- Population Hoechst High Intensity Objects (%) [9]: 3%
- Population Membrane Permeable-Phenotype (%) [9]: 6%
- Population Mitochondria Different-Phenotype (%) [9]: 3%
- Population Mitotic Cells (%) [9]: 25%
- Population Normal (%) [9]: 96%
- Population Pyknosed Nuclei (%) [9]: 10%
- Population Tubulin-Different-Phenotype (%) [9]: 1%
- Total Cell Count [9]: 401
- Population Apoptotic (%) [10]: 100%
- Population Fragmented Nuclei (%) [10]: 17%
- Population Healthy Nuclei (%) [10]: 70%
- Population Hoechst High Intensity Objects (%) [10]: 2%
- Population Membrane Permeable-Phenotype (%) [10]: 4%
- Population Mitotic Cells (%) [10]: 0%
- Population Normal (%) [10]: 97%
- Population Pyknosed Nuclei (%) [10]: 11%
- Population Tubulin-Different-Phenotype (%) [10]: 2%
- Total Cell Count [10]: 205
- Population Apoptotic (%) [11]: 81%
- Population Fragmented Nuclei (%) [11]: 19%
- Population Healthy Nuclei (%) [11]: 73%
- Population Hoechst High Intensity Objects (%) [11]: 2%
- Population Membrane Permeable-Phenotype (%) [11]: 6%
- Population Mitochondria Different-Phenotype (%) [11]: 2%
- Population Mitotic Cells (%) [11]: 18%
- Population Normal (%) [11]: 97%
- Population Pyknosed Nuclei (%) [11]: 7%
- Population Tubulin-Different-Phenotype (%) [11]: 4%
- Total Cell Count [11]: 311
- Population Apoptotic (%) [12]: 100%
- Population Fragmented Nuclei (%) [12]: 12%
- Population Healthy Nuclei (%) [12]: 80%
- Population Hoechst High Intensity Objects (%) [12]: 1%
- Population Membrane Permeable-Phenotype (%) [12]: 4%
- Population Mitochondria Different-Phenotype (%) [12]: 1%
- Population Mitotic Cells (%) [12]: 0%
- Population Normal (%) [12]: 98%
- Population Tubulin-Different-Phenotype (%) [12]: 1%
- Total Cell Count [12]: 279
